Test results as given in ChEMBL document CHEMBL1128528, “Structure-activity relationships of unsaturated analogues of valproic acid” (J Med Chem, 1995).

Assays:
[1] = tested on: Mus musculus; experiment: Anticonvulsant activity against mice after intraperitoneal administration; type: functional; details: ip
In short: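 Mice, 6 weeks old, eight per dose, received five ip doses of the sodium salt (4 mL/kg). Pentylenetetrazole (85 mg/kg, 10 mL/kg) was given sc at 10 min and animals were watched for 30 min. Unprotected meant a 5 s clonus with loss of balance. ED50 was read from percentage protection vs log(dose). Sedation was scored from activity and muscle tone during handling.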

[2] = tested on: Mus musculus; experiment: Brain concentration after 15 min of administration; type: functional
In short: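 Mice (n = 5, or 4 where footnoted) were given an ED50 dose and killed at 15 min. Whole brains were homogenized in 0.32 M sucrose and stored at -78 °C. Sodium octanoate served as internal standard; samples were acidified with HCl and extracted into EtOAc. Acids were quantified as tert-butyldimethylsilyl esters by GC-MS (EI 70 eV, SIM at M+ − 57). Each sample ran in triplicate; values are mean ± SD.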

[3] = Partition coefficient (logP); type: physicochemical; details: octanol/water
In short: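 Calculated with CLOGP for the undissociated acid as 1-octanol/water partition coefficient; cis and trans isomers not distinguished.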

Row | SMILES | ED50 [1] | C [2] | logP [3]
1 | C/C=C\C(=C/CC)C(=O)O | 0.78 mmol/kg | 350 nM/g | 2.22
2 | O=C(O)C1=CCCCC1 | 2.2 mmol/kg | 1210 nM/g | 1.66
3 | O=C(O)C=C1CCCCC1 | 1.4 mmol/kg | 320 nM/g | 2.28
4 | CC/C=C(\CC)C(=O)O | 1.6 mmol/kg | 660 nM/g | 2.06
5 | O=C(O)C1=CC2CCC1C2 (stereo unspecified) | 2.9 mmol/kg | 2150 nM/g | 1.42
6 | CC/C=C(\C)C(=O)O | 4.4 mmol/kg | 1520 nM/g | 1.53
7 | CC(C)=CC(=O)O | 5.2 mmol/kg | 2710 nM/g | 1.09
8 | O=C(O)C=C1CCCCCC1 | 0.96 mmol/kg | 159 nM/g | 2.84
9 | O=C(O)C1=CCCC1 | 4.7 mmol/kg | 500 nM/g | 1.1
10 | CC/C=C\C(=O)O | 7 mmol/kg | 4460 nM/g | 1.22
11 | O=C(O)C=C1CCCCCCC1 | 0.73 mmol/kg | 94 nM/g | 3.4
12 | CC/C=C/C(=O)O | 6 mmol/kg | 2220 nM/g | 1.22
13 | CCCC(CCC)C(=O)O [VALPROIC ACID] | 0.83 mmol/kg | 620 nM/g | 2.72
14 | C/C=C/C(=C\CC)C(=O)O | 1.4 mmol/kg | 680 nM/g | 2.22
15 | CC/C=C(\CCCC)C(=O)O | 0.87 mmol/kg | 140 nM/g | 3.11
16 | CC/C=C(\CCC)C(=O)O | 0.84 mmol/kg | 260 nM/g | 2.59
17 | O=C(O)C=C1CCCC1 | 2.3 mmol/kg | 450 nM/g | 1.72
